Laboratory results reported in publication PMC7194280 (Leukemia, 2018).
Where two headings read alike, the source gives them in different places. One block for each compound: values may come before it.

What was measured:
[1] = tested on: MM.1S BzR cells; assay: Btz re-sensitization of PI-resistant MM cells; type: cell-based; details: screening hit, low micromolar E61
[2] = tested on: normal cells; assay: PI sensitization in normal cells; type: cell-based; details: PBMCs, WBCs, MRC-5, Wi-38, HFF, MEF; Btz and Crflz
Summary of the method: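 Normal human PBMCs, lymphocytes, lung (MRC-5, Wi-38) and foreskin (HFF) fibroblasts, and mouse MEF fibroblasts were seeded at 3×10^4 cells/well. Cells received 8-dose Btz or Crflz curves with or without 5 µM test compound. Viability was measured by CellTiter-Glo luminescence. Fold change = PI EC50 without / EC50 with test compound; >1 denotes sensitization, <1 protection.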

[3] = tested on: RPMI-8226 cells; assay: Effect on dexamethasone activity in dexamethasone resistant cells; type: cell-based; details: dexamethasone resistant RPMI-8226 cells
[4] = tested on: MM.1S BzR cells; assay: Effect on lenalidomide or doxorubicin cytotoxicity; type: cell-based
[5] = tested on: 20S proteasome; assay: Chymotrypsin-like activity of the 20S proteasome; type: biochemical
[6] = tested on: MM cells; assay: Single-agent anti-MM cell viability; type: cell-based, human; details: read-out: EC50, single-agent anti-MM activity; 24 h of exposure
Summary of the method: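 Myeloma cells were seeded at 3×10^4 cells/well and exposed to test compound alone. Viability was read by CellTiter-Glo luminescence (470 nm, 1-s integration), and EC50 was derived from dose–response curves.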

[7] = target: PDIA1 (Homo sapiens, UniProt P07237); assay: Insulin reduction assay; type: biochemical
Summary of the method: (§1)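 The assay measured reductase activity of recombinant PDI family isoforms through insulin reduction, followed as insulin aggregation (turbidity) kinetic traces. A dose range of test compound was applied. IC50 values were extrapolated from 10-dose inhibition curves.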

[8] = tested on: MM.1S BzR cells; assay: NSG mouse xenotransplant model with MM.1S BzR cells; type: in vivo
Summary of the method: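 Mice implanted i.v. with PI-resistant MM.1S BzR cells; test compound at 50 mg/kg i.p. daily versus vehicle, from day 21 post-implant. Read-out: Kaplan–Meier survival. In a parallel cohort, mice were sacrificed on day 49 and % CD138+ cells in bone marrow biopsies was quantified (vehicle N=8, treated N=7), compared by t-test.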

[9] = Stability against oxidative metabolism by human liver microsomes; type: in vitro ADME
[10] = tested on: MM cells; assay: PI sensitization of MM cell lines; type: cell-based, human
[11] = tested on: PDIA3; assay: Insulin reduction assay; type: biochemical
Summary of the method: as §1

[12] = tested on: PDIA4; assay: Insulin reduction assay; type: biochemical
Summary of the method: as §1

[13] = tested on: TXNDC5; assay: Insulin reduction assay; type: biochemical
Summary of the method: as §1

[14] = tested on: PDIA6; assay: Insulin reduction assay; type: biochemical
Summary of the method: as §1

[15] = Stability in serum, simulated gastric and intestinal fluids; type: in vitro ADME
[16] = Pharmacokinetics in CD-1 mice; type: in vivo, mouse
Summary of the method: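 CD-1 mice received a single dose of test compound, either i.v. at 2 mg/kg or p.o. at 5 mg/kg. Plasma drug concentrations were followed over 24 h by an optimized LC-MS method. Oral bioavailability and terminal half-life were derived from these plasma profiles.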

[17] = tested on: Vk*MYC transgenic mice; assay: Vk*MYC transgenic mouse model of MM; type: in vivo; details: 2 mg/kg i.p. days 1, 3, 5 of each week for 2 weeks; three mice; P=0.0135
[18] = tested on: MM.1S cells; type: in vivo
[19] = mouse, in vivo
[20] = E64FC26 2 mg/kg i.p. 3 days/week, N=9

Sequence of PDIA1 (P07237 18-508): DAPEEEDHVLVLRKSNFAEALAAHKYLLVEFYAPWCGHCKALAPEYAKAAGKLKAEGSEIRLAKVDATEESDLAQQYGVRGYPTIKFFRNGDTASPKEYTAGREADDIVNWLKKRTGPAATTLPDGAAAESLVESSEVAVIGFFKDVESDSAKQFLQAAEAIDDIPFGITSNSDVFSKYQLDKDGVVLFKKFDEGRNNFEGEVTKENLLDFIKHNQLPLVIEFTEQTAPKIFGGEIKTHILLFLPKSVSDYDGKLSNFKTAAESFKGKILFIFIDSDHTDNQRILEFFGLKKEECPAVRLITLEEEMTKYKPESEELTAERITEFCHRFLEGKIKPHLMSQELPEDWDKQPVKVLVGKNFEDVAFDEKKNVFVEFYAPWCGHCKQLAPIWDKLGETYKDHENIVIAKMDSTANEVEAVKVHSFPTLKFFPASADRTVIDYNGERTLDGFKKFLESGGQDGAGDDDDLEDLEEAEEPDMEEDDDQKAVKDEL

Compound: CCCCCCCCOC(=O)/C=C/c1ccc(O)c(O)c1 [E61, n-octyl caffeate]
enhancement of Btz cytotoxicity [1]: > 6 fold
enhancement of the cytotoxic effects of PIs in normal cells [2]: failed to enhance
effect on dexamethasone activity [3]: no effect
effect on lenalidomide or doxorubicin cytotoxicity [4]: did not affect
inhibition of chymotrypsin-like activity of the 20S proteasome [5]: did not inhibit
EC50 [6]: 18300 nM
IC50 in vitro (PDI assay, qualitative) [7]: high micromolar
number of CD138+ MM cells in bone marrow ([8]; 50 mg/kg i.p. daily, sacrificed on day 49, P=0.007): significant reduction
treated mice that never reached the survival endpoint ([8]; 50 mg/kg/day i.p.): 4 of the 11
median survival ([8]; 50 mg/kg/day i.p., continuous dosing, vehicle 51 days): 62 days
prolongation of median survival ([8]; 50 mg/kg/day i.p., continuous dosing, vs vehicle, N=11): 11 days
tolerability (overt signs of distress, body weight) ([8]; continuous dosing for 40+ days, 50 mg/kg/day i.p.): well tolerated
calculated intrinsic clearance in human liver microsomes [9]: 97.6 ± 6.0 µL/min/mg

PDI reductase activity in vitro (qualitative) [7]: no activity
Compound: O=C(O)/C=C/c1ccc(O)c(O)c1 [caffeic acid, reference compound]
enhancement of the sensitivity of MM cells to PIs (qualitative) [10]: failed to enhance

Compound: CCCCCCCC/C=C1\C=C(C(F)(F)F)c2cc(O)c(O)cc21 [E64FC26]
potency relative to E61 in cellular models of PI sensitization [10]: > 10 times
concentrations highly synergistic with PIs ([10]; MM.1S BzR and U266 BzR cells, Btz): ≥ 200 nM
average increase in PI sensitivity ([10]; cells treated with empirically determined EC10–20 of the PDI inhibitor): 6–7 fold
EC50 [6]: 590 nM
potency relative to E61 as inhibitor of PDI activity in vitro [7]: > 50 times
IC50 ([7]; read-out: IC50 against PDIA1, insulin reduction assay): 1900 ± 100 nM
inhibition of PDIA3 (qualitative) [11]: inhibited
inhibition of PDIA4 (qualitative) [12]: inhibited
inhibition of TXNDC5 (qualitative) [13]: inhibited
inhibition of PDIA6 (qualitative) [14]: inhibited
calculated intrinsic clearance in human liver microsomes [9]: 6.22 ± 0.98 µL/min/mg
stability in serum, simulated gastric and intestinal fluids, and human liver microsomes compared to E61 [15]: increased stability
oral bioavailabilty ([16]; p.o. 5 mg/kg, i.v. 2 mg/kg): 34%
Cmax ([16]; read-out: maximum concentration (Cmax), single oral dose of 5 mg/kg, plasma): ~400 nM
terminal half-life ([16]; single oral dose of 5 mg/kg): 9.5 h
average decrease in serum M-protein [17]: 33 ± 7.9%
increase in median survival over vehicle [18, 20]: 2 weeks
increase in median survival over vehicle (percent) [18, 20]: 40%
mice alive on day 36 ([18]; E64FC26 2 mg/kg i.p. 3 days/week, vehicle 0% (0/9)): 100%
overt toxicity or body weight fluctuations ([18]; mouse, in vivo): No overt toxicity or body weight fluctuations
blood serum chemistry markers (toxicology) [19]: mild thrombocytopenia and neutropenia

Compound: CC(C)C[C@H](NC(=O)[C@H](Cc1ccccc1)NC(=O)c1cnccn1)B(O)O [Btz, bortezomib, reference compound]
increase in median survival over vehicle ([18]; Btz 0.25 mg/kg i.p. 2 days/week, E64FC26 2 mg/kg i.p. 3 days/week, N=8): 6 days

inhibition of PDIA3 (qualitative) [11]: failed to inhibit
inhibition of PDIA4 (qualitative) [12]: inhibited
inhibition of TXNDC5 (qualitative) [13]: inhibited
inhibition of PDIA6 (qualitative) [14]: inhibited
Compound: PACMA 31 [reference compound]
